Measured values: ChEMBL document CHEMBL1136006, “New PET imaging agent for the serotonin transporter: [(18)F]ACF (2-[(2-amino-4-chloro-5-fluorophenyl)thio]-N,N-dimethyl-benzenmethanamine)” (J Med Chem, 2002)

Assays:
[1] = organism: Rattus norvegicus; test: Regional brain distribution of [18F]-ACF radiolabeled compound in rat hypothalamus after 240 min; assay type: ADME, organism-based; conditions: in vivo, 4 h
In short: (§1)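 Rats (three per group) under ether anesthesia got 30 μCi tracer in 0.2 mL saline into the femoral vein and were killed by cardiac excision at the stated time. Cortex, striatum, hippocampus, cerebellum, hypothalamus and the rest of brain were dissected, weighed and gamma counted. %dose/g was taken against counts of a diluted initial dose. Regional ratios are each region's %dose/g over cerebellum's. Mean ± SD.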

[2] = organism: Rattus norvegicus; test: Organ distribution of [18F]-ACF radiolabeled compound in rat heart after 30 min; assay type: ADME, organism-based; conditions: in vivo, 0.5 h
In short: (§2)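 Under ether anesthesia, 30 μCi no-carrier-added tracer in 0.2 mL saline injected into the femoral vein. Rats killed by cardiac excision at the stated time. Organs were removed, weighed and counted; % dose/organ was calculated against counts of a 1% initial-dose standard. Three rats per time, average ± SD.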

[3] = organism: Rattus norvegicus; test: Regional brain distribution of [18F]ACF radiolabeled compound in rat hippocampus after 60 min; assay type: ADME, organism-based; conditions: in vivo, 1 h; in short: as §1
[4] = organism: Rattus norvegicus; test: Regional brain distribution of [18F]ACF radiolabeled compound in rat cortex after 120 min; assay type: ADME, organism-based; conditions: in vivo, 2 h; in short: as §1
[5] = tested on: Rattus norvegicus; test: Effect of pretreatment with […] with a dose of 2 mg/kg (i.v.) on specific binding of [18F]ACF in rat brain blood; assay type: ADME, organism-based; parameters: dose 2 mg/kg, route intravenous; conditions: in vivo, iv
In short: (§3)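 Rats pretreated iv with drug (2 mg/kg) or saline 5 min before iv [18F]ACF (50 μCi). Sacrificed 1 h after tracer. Brain regions were dissected, weighed and counted, and % dose/g was calculated against a diluted initial dose. Drug-treated rats were compared with saline controls by ANOVA/Dunnett's test (p<0.05). Three rats per point, average ± SD.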

[6] = organism: Rattus norvegicus; test: Ratio of regional brain distribution of [18F]ACF radiolabeled compound in rat striatum to that of cerebellum after 2 min; assay type: ADME, organism-based; conditions: in vivo; in short: as §1
[7] = organism: Rattus norvegicus; test: Regional brain distribution of [18F]ACF radiolabeled compound in rat cerebellum after 30 min; assay type: ADME, organism-based; conditions: in vivo, 0.5 h; in short: as §1
[8] = organism: Rattus norvegicus; test: Organ distribution of [18F]ACF radiolabeled compound in rat liver after 2 min; assay type: ADME, organism-based; conditions: in vivo
In short: (§4)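 Rats, three per time point, under ether anesthesia; 30 μCi tracer in 0.2 mL saline injected into femoral vein. Sacrificed by cardiac excision under ether at 2, 30, 60, 120 or 240 min. Organs removed, weighed and counted; % dose/organ calculated against counts of 1% of initial dose counted at the same time. Average of three rats ± SD.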

[9] = organism: Rattus norvegicus; test: Ratio of regional brain distribution of [18F]-ACF radiolabeled compound in rat cortex to that of cerebellum after 240 min; assay type: ADME, organism-based; conditions: in vivo, 4 h
In short: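 Rats, three per time point, given 30 μCi tracer in 0.2 mL saline into femoral vein under ether anesthesia; killed at 2, 30, 60, 120 or 240 min. Cortex, striatum, hippocampus, cerebellum, hypothalamus and rest of brain dissected, weighed, counted; % dose/g against diluted initial dose, then each region divided by cerebellum. Average of three rats ± SD.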

[10] = tested on: Rattus norvegicus; test: Effect of pretreatment with methylphenidate with a dose of 2 mg/kg (i.v.) on specific binding of [18F]ACF in rat brain blood; assay type: ADME, organism-based; parameters: dose 2 mg/kg, route intravenous; conditions: in vivo, iv; in short: as §3
[11] = organism: Rattus norvegicus; test: Organ distribution of [18F]ACF radiolabeled compound in rat bone after 2 min; assay type: ADME, organism-based, Bone element; conditions: in vivo; in short: as §4
[12] = organism: Rattus norvegicus; test: Regional brain distribution of [18F]ACF radiolabeled compound in rat hypothalamus after 60 min; assay type: ADME, organism-based; conditions: in vivo, 1 h; in short: as §1
[13] = organism: Rattus norvegicus; test: Regional brain distribution of [18F]-ACF radiolabeled compound in rat remainder (rest of brain) after 60 min; assay type: ADME, organism-based; conditions: in vivo, 1 h; in short: as §1
[14] = organism: Rattus norvegicus; test: Regional brain distribution of [18F]ACF radiolabeled compound in rat hypothalamus after 30 min; assay type: ADME, organism-based; conditions: in vivo, 0.5 h; in short: as §1
[15] = organism: Rattus norvegicus; test: Organ distribution of [18F]ACF radiolabeled compound in rat blood after 30 min; assay type: ADME, organism-based; conditions: in vivo, 0.5 h; in short: as §4
[16] = tested on: Rattus norvegicus; test: Effect of pretreatment with methylphenidate with a dose of 2 mg/kg (i.v.) on specific binding of [18F]-ACF in rat brain remainder; assay type: ADME, organism-based; parameters: dose 2 mg/kg, route intravenous; conditions: in vivo, iv; in short: as §3
[17] = organism: Rattus norvegicus; test: Ratio of regional brain distribution of [18F]-ACF radiolabeled compound in rat hypothalamus to that of cerebellum after 60 min; assay type: ADME, organism-based; conditions: in vivo, 1 h; in short: as §1
[18] = organism: Rattus norvegicus; test: Regional brain distribution of [18F]ACF radiolabeled compound in rat cerebellum after 120 min; assay type: ADME, organism-based; conditions: in vivo, 2 h; in short: as §1
[19] = organism: Rattus norvegicus; test: Ratio of regional brain distribution of [18F]ACF radiolabeled compound in rat striatum to that of cerebellum after 60 min; assay type: ADME, organism-based; conditions: in vivo, 1 h; in short: as §1
[20] = tested on: Rattus norvegicus; test: Ratio of effect of pretreatment with methylphenidate with a dose of 2 mg/kg (i.v.) on specific binding of [18F]ACF in rat brain hypothalamus to that of cerebellum; assay type: ADME, organism-based; parameters: dose 2 mg/kg, route intravenous; conditions: in vivo, iv
In short: (§5)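 Rats (three per point) pretreated iv with competing drug at 2 mg/kg or saline (control) 5 min before iv [18F]ACF (50 μCi). At 1 h post tracer, brain regions (cortex, striatum, hippocampus, cerebellum, hypothalamus, remainder) dissected, weighed, counted as % dose/g and expressed as ratio to cerebellum. Average ± SD; ANOVA with Dunnett's test vs saline controls, p < 0.05.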

[21] = tested on: Rattus norvegicus; test: Effect of pretreatment with (+)-McN5652 with a dose of 2 mg/kg (i.v.) on specific binding of [18F]ACF in rat brain hippocampus; assay type: ADME, organism-based; parameters: dose 2 mg/kg, route intravenous; conditions: in vivo, iv; in short: as §3
[22] = organism: Rattus norvegicus; test: Organ distribution of [18F]-ACF radiolabeled compound in rat liver after 60 min; assay type: ADME, organism-based; conditions: in vivo, 1 h; in short: as §2
[23] = tested on: Rattus norvegicus; test: Ratio of effect of pretreatment with (+)-McN5652 with a dose of 2 mg/kg (i.v.) on specific binding of [18F]ACF in rat brain striatum to that of cerebellum; assay type: ADME, organism-based; parameters: dose 2 mg/kg, route intravenous; conditions: in vivo, iv; in short: as §5
[24] = tested on: Rattus norvegicus; test: Ratio of effect of pretreatment with methylphenidate with a dose of 2 mg/kg (i.v.) on specific binding of [18F]-ACF in rat brain remainder to that of cerebellum; assay type: ADME, organism-based; parameters: dose 2 mg/kg, route intravenous; conditions: in vivo, iv; in short: as §5
[25] = Effect of pretreatment with nisoxatine with a dose of 2 mg/kg (i.v.) on specific binding of [18F]ACF in rat brain cerebellum; assay type: functional, organism-based; parameters: dose 2 mg/kg; in short: as §3
[26] = tested on: Rattus norvegicus; test: Effect of pretreatment with methylphenidate with a dose of 2 mg/kg (i.v.) on specific binding of [18F]ACF in rat brain cortex; assay type: ADME, organism-based; parameters: dose 2 mg/kg, route intravenous; conditions: in vivo, iv; in short: as §3
[27] = organism: Rattus norvegicus; test: Regional brain distribution of [18F]ACF radiolabeled compound in rat hippocampus after 120 min; assay type: ADME, organism-based; conditions: in vivo, 2 h; in short: as §1
[28] = tested on: Rattus norvegicus; test: Effect of pretreatment with (+)-McN5652 with a dose of 2 mg/kg (i.v.) on specific binding of [18F]ACF in rat brain striatum; assay type: ADME, organism-based; parameters: dose 2 mg/kg, route intravenous; conditions: in vivo, iv; in short: as §3
[29] = tested on: Rattus norvegicus; test: Ratio of effect of pretreatment with (+)-McN5652 with a dose of 2 mg/kg (i.v.) on specific binding of [18F]ACF in rat brain hypothalamus to that of cerebellum; assay type: ADME, organism-based; parameters: dose 2 mg/kg, route intravenous; conditions: in vivo, iv; in short: as §5
[30] = target: Sodium-dependent noradrenaline transporter (Homo sapiens, UniProt P23975); test: In vitro binding affinity in LLC-PK1 cells by Norepinephrine transporter binding assay by using [125I]-IPT as a radioligand; assay type: cell-based
Sequence of Sodium-dependent noradrenaline transporter (P23975 whole entry, looked up): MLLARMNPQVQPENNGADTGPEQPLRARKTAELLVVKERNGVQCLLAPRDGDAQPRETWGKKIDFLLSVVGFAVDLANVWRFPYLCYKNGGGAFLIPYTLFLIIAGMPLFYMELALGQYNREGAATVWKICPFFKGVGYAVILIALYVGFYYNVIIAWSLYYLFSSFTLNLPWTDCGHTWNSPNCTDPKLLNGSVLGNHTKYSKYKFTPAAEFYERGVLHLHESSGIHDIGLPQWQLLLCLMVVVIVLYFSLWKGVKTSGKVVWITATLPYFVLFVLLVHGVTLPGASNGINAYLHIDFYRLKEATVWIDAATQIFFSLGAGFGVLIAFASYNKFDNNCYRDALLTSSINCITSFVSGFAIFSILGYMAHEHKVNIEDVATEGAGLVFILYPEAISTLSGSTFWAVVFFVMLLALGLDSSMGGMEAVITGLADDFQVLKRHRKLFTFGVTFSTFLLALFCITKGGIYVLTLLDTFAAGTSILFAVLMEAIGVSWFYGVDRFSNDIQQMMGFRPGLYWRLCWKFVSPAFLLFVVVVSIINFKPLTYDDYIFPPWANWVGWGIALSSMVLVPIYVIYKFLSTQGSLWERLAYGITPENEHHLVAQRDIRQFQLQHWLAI
In short: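 LLC-PK1 cell membrane homogenates overexpressing DAT or NET. Incubated with 0.4 nM [125I]IPT and 8–10 competitor concentrations (10^-10 to 10^-5 M) in 50 mM Tris-HCl pH 7.4, 120 mM NaCl, 0.1% BSA for 1 h at room temperature. Nonspecific binding defined with 10 μM CFT. Filtered, gamma-counted, nonlinear regression. Mean ± SEM of three determinations in duplicate.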

[31] = organism: Rattus norvegicus; test: Organ distribution of [18F]-ACF radiolabeled compound in rat lung after 30 min; assay type: ADME, organism-based; conditions: in vivo, 0.5 h; in short: as §2
[32] = organism: Rattus norvegicus; test: Organ distribution of [18F]ACF radiolabeled compound in rat liver after 240 min; assay type: ADME, organism-based; conditions: in vivo, 4 h; in short: as §4

CN(C)Cc1ccccc1Sc1cc(F)c(Cl)cc1N
Dose/g [1]: 0.05%
Dose/g [2]: 0.18 % dose/organ
Dose/g [3]: 0.45%
Dose/g [4]: 0.09%
Dose/g [5]: 0.26%
Ratio [6]: 1.41
Dose/g [7]: 0.37%
Dose/g [8]: 9.41 % dose/organ
Ratio [9]: 1.52
Dose/g [10]: 0.28%
Dose/g [11]: 0.01 % dose/organ
Dose/g [12]: 0.54%
Dose/g [13]: 0.39%
Dose/g [14]: 0.85%
Dose/g [15]: 4.52 % dose/organ
Dose/g [16]: 0.38%
Ratio [17]: 3.53
Dose/g [18]: 0.05%
Ratio [19]: 2.88
Ratio [20]: 3.05
Dose/g [21]: 0.34%
Dose/g [22]: 10.3 % dose/organ
Ratio [23]: 1.48
Ratio [24]: 2.23
Dose/g [25]: 0.19%
Dose/g [26]: 0.35%
Dose/g [27]: 0.14%
Dose/g [28]: 0.25%
Ratio [29]: 1.36
Ki [30]: 0.65 µM
Dose/g [31]: 1.76 % dose/organ
Dose/g [32]: 3.55 % dose/organ
